Results published in ChEMBL document CHEMBL3745688, “Discovery of novel hybrids of diaryl-1,2,4-triazoles and caffeic acid as dual inhibitors of cyclooxygenase-2 and 5-lipoxygenase for cancer therapy” (Eur J Med Chem, 2016).

Key:
A549 = experiment: Antiproliferative activity against human A549 cells after 72 hrs by MTT assay; format: functional, cell-based; settings: A549, 72 h
Method in brief: (§1)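 Cells seeded at 5×10^4/well, grown 24 h at 37 °C in 5% CO₂, then exposed to compounds dissolved in DMSO at a range of concentrations for 72 h. MTT (5 mg/mL in PBS) added for 4 h, then OD read at 570 nm. IC50 taken from dose-response curves, mean ± S.D. of three independent experiments.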

[1] = Antiproliferative activity against human PC3 cells after 72 hrs by MTT assay; format: functional, cell-based; settings: PC-3, 72 h; method in brief: as §1
[2] = Antiproliferative activity against human Caco2 cells after 72 hrs by MTT assay; format: functional, cell-based; settings: Caco-2, 72 h; method in brief: as §1
[3] = Antiproliferative activity against mouse B16F10 cells after 72 hrs by MTT assay; format: functional, cell-based; settings: B16-F10, 72 h; method in brief: as §1
[4] = molecular target: T1, Prostaglandin G/H synthase 2 (Rattus norvegicus, UniProt P35355); experiment: Inhibition of COX2 in rat abdominal macrophages assessed as PGE2 production pretreated for 30 mins followed by addition of 10 uM arachidonic acid as substrate for 20 mins by EIA
T1 sequence (P35355 whole entry): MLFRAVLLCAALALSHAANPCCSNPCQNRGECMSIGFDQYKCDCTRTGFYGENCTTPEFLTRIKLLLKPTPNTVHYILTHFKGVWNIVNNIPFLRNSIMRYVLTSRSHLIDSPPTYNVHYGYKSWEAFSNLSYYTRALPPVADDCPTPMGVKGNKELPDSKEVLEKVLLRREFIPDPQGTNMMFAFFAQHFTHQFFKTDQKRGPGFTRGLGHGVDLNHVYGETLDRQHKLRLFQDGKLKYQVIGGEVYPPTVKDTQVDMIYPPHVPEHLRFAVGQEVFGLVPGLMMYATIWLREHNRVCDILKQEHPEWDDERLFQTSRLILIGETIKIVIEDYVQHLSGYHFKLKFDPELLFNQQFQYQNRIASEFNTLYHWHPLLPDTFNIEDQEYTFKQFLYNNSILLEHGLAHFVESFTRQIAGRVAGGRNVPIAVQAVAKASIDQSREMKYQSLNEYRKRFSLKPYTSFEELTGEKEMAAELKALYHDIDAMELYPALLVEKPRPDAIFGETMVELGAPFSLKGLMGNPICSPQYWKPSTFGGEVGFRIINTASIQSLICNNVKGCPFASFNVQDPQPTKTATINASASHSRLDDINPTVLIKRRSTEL

[5] = molecular target: T2, Polyunsaturated fatty acid 5-lipoxygenase (Rattus norvegicus, UniProt P12527); experiment: Inhibition of 5-LOX in Sprague-Dawley rat leukocytes assessed as A23187 stimulated LTB4 production pretreated for 30 mins followed by addition of A23187 for 30 mins by EIA; format: cell-based
T2 sequence (P12527 whole entry): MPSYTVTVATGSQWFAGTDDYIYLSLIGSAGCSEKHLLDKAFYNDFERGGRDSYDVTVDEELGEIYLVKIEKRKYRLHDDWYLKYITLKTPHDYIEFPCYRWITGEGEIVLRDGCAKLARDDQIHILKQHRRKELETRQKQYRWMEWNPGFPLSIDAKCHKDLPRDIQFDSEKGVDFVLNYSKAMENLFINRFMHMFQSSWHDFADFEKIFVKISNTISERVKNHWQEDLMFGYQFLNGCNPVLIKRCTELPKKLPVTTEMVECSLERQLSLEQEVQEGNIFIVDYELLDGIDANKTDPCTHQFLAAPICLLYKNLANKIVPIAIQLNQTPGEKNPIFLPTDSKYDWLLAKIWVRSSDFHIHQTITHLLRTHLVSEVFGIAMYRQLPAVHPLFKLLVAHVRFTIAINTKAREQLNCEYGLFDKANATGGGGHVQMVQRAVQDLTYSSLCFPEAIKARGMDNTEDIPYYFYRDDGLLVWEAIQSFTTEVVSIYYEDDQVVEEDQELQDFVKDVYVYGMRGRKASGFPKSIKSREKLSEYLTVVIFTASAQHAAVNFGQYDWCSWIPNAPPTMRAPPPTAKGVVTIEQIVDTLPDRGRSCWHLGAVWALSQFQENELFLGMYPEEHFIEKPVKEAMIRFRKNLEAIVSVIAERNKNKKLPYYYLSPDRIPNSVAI
Method in brief: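 Rat peritoneal leukocytes collected from Sprague-Dawley rats primed i.p. with 0.2% glycogen (20 mL/kg). Cells in Hanks solution plated at 1.0×10^6/well and held 10 min at 37 °C. Pretreated 30 min with L-cysteine (10 mM), indomethacin (1 mg/L) and compound or DMSO. A23187 added for 30 min. LTB4 in the clarified supernatant measured by EIA; % inhibition from OD; IC50 by Bliss method.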

SMILES	IC50 (A549)	IC50 [1]	IC50 [2]	IC50 [3]	IC50 [4]	IC50 [5]
CC(=O)Oc1ccc(/C=C/C(=O)NCCCSc2nc(-c3ccc(S(C)(=O)=O)cc3)n(-c3ccc(Br)cc3)n2)cc1OC(C)=O	23.3 µM	23.9 µM	26.1 µM	16.4 µM	0.24 µM	0.99 µM
CC(=O)Oc1ccc(/C=C/C(=O)NCCCSc2nc(-c3ccc(S(N)(=O)=O)cc3)n(-c3ccccc3)n2)cc1OC(C)=O	32.7 µM	35.2 µM	31 µM	29.1 µM	0.63 µM	0.97 µM
CC(=O)Oc1ccc(/C=C/C(=O)OCCSc2nc(-c3ccc(S(N)(=O)=O)cc3)n(-c3ccccc3)n2)cc1OC(C)=O					0.85 µM	1.11 µM
CC(=O)Oc1ccc(/C=C/C(=O)NCCSc2nc(-c3ccc(S(C)(=O)=O)cc3)n(-c3ccc(F)cc3)n2)cc1OC(C)=O	17 µM	18 µM	15.1 µM	14.6 µM	0.16 µM	0.95 µM
CC(=O)Oc1ccc(/C=C/C(=O)NCCCSc2nc(-c3ccc(S(C)(=O)=O)cc3)n(-c3ccc(F)cc3)n2)cc1OC(C)=O	21.8 µM	17.6 µM	20.8 µM	15.2 µM	0.17 µM	0.98 µM
CC(=O)Oc1ccc(/C=C/C(=O)NCCSc2nc(-c3ccc(S(N)(=O)=O)cc3)n(-c3ccc(Br)cc3)n2)cc1OC(C)=O	18.7 µM	17 µM	16.7 µM	15.2 µM	0.18 µM	0.99 µM
O=C(/C=C/c1ccc(O)c(O)c1)OCCc1ccccc1 [CAFFEIC ACID PHENETHYL ESTER]	9.72 µM	10.2 µM	11.3 µM	10.7 µM		
CC(=O)Oc1ccc(/C=C/C(=O)OCCSc2nc(-c3ccc(S(C)(=O)=O)cc3)n(-c3ccccc3)n2)cc1OC(C)=O					0.92 µM	1.21 µM
CC(=O)Oc1ccc(/C=C/C(=O)OCCCSc2nc(-c3ccc(S(C)(=O)=O)cc3)n(-c3ccc(Br)cc3)n2)cc1OC(C)=O	12.9 µM	14.9 µM	11.7 µM	12.8 µM	0.29 µM	0.99 µM
COc1cc(/C=C/C(=O)OCCSc2nc(-c3ccc(S(C)(=O)=O)cc3)n(-c3ccccc3)n2)ccc1O					0.58 µM	0.84 µM
CC(=O)Oc1ccc(/C=C/C(=O)OCCSc2nc(-c3ccc(S(N)(=O)=O)cc3)n(-c3ccc(F)cc3)n2)cc1OC(C)=O	12 µM	9.84 µM	11 µM	11 µM	0.39 µM	1.06 µM
COc1cc(/C=C/C(=O)OCCSc2nc(-c3ccc(S(C)(=O)=O)cc3)n(-c3ccc(C)cc3)n2)ccc1OC(C)=O	15 µM	15.5 µM	14.1 µM	15.3 µM	0.87 µM	0.98 µM
CC(=O)Oc1ccc(/C=C/C(=O)OCCSc2nc(-c3ccc(S(C)(=O)=O)cc3)n(-c3ccc(C(F)(F)F)cc3)n2)cc1OC(C)=O	10.2 µM	14.5 µM	11.3 µM	11.5 µM	0.19 µM	1.06 µM
CC(=O)Oc1ccc(/C=C/C(=O)OCCSc2nc(-c3ccc(S(N)(=O)=O)cc3)n(-c3ccc(Br)cc3)n2)cc1OC(C)=O					0.31 µM	1.05 µM
CC(=O)Oc1ccc(/C=C/C(=O)OCCCSc2nc(-c3ccc(S(N)(=O)=O)cc3)n(-c3ccc(F)cc3)n2)cc1OC(C)=O	9.92 µM	10.5 µM	11.5 µM	10.9 µM	0.36 µM	1.03 µM
NS(=O)(=O)c1ccc(-c2nc(SCCCOC(=O)/C=C/c3ccc(O)c(O)c3)nn2-c2ccccc2)cc1					0.64 µM	0.77 µM
CS(=O)(=O)c1ccc(-c2nc(SCCCOC(=O)/C=C/c3ccc(O)c(O)c3)nn2-c2ccc(Br)cc2)cc1	11.2 µM	12.3 µM	12.4 µM	13.1 µM	0.37 µM	0.79 µM
COc1cc(/C=C/C(=O)OCCSc2nc(-c3ccc(S(C)(=O)=O)cc3)n(-c3ccccc3)n2)ccc1OC(C)=O					0.62 µM	0.96 µM
COc1cc(/C=C/C(=O)OCCSc2nc(-c3ccc(S(C)(=O)=O)cc3)n(-c3ccc(C(F)(F)F)cc3)n2)ccc1OC(C)=O	9.65 µM	9.81 µM	10.8 µM	10.5 µM	0.23 µM	0.92 µM
COc1cc(/C=C/C(=O)OCCSc2nc(-c3ccc(S(C)(=O)=O)cc3)n(-c3ccc(F)cc3)n2)ccc1OC(C)=O	9.61 µM	12.8 µM	10.8 µM	11.2 µM	0.24 µM	0.92 µM
NS(=O)(=O)c1ccc(-c2nc(SCCOC(=O)/C=C/c3ccc(O)c(O)c3)nn2-c2ccccc2)cc1	14.1 µM	15 µM	15 µM	15 µM	0.62 µM	0.8 µM
COc1cc(/C=C/C(=O)OCCSc2nc(-c3ccc(S(C)(=O)=O)cc3)n(-c3ccc(Br)cc3)n2)ccc1OC(C)=O	11.1 µM	13.1 µM	12.1 µM	12.4 µM	0.29 µM	0.94 µM
CC(=O)Oc1ccc(/C=C/C(=O)OCCSc2nc(-c3ccc(S(C)(=O)=O)cc3)n(-c3ccc(F)cc3)n2)cc1OC(C)=O	11.8 µM	15.7 µM	12.8 µM	14.2 µM	0.18 µM	1.05 µM
CC(=O)Oc1ccc(/C=C/C(=O)OCCCSc2nc(-c3ccc(S(N)(=O)=O)cc3)n(-c3ccccc3)n2)cc1OC(C)=O					0.91 µM	1.07 µM
CS(=O)(=O)c1ccc(-c2nc(SCCOC(=O)/C=C/c3ccc(O)c(O)c3)nn2-c2ccccc2)cc1	13.8 µM	14.6 µM	14.8 µM	15 µM	0.67 µM	0.85 µM
NS(=O)(=O)c1ccc(-c2nc(SCCOC(=O)/C=C/c3ccccc3)nn2-c2ccc(Br)cc2)cc1	19.7 µM	20.1 µM	20.9 µM	21.2 µM	0.67 µM	1.28 µM
O=C(O)/C=C/c1ccc(O)c(O)c1 [CAFFEIC ACID]	> 100 µM	> 100 µM	> 100 µM	> 100 µM		
